Among the data in ChEMBL document CHEMBL4118021, “Studies of TAK1-centered polypharmacology with novel covalent TAK1 inhibitors” (Bioorg Med Chem, 2017) are inhibition values, retold here.

Structures are written as SMILES.

For experiment [1], the target named is T1, EKC/KEOPS complex subunit TP53RK (Homo sapiens) (UniProt Q96S44).
T1 sequence (whole entry): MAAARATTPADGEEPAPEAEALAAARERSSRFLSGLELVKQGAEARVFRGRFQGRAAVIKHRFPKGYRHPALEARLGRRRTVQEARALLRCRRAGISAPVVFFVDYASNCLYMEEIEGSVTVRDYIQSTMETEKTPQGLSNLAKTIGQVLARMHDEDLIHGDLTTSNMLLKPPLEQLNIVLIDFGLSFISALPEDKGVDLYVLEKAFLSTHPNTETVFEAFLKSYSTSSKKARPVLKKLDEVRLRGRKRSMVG
Description: Inhibition of PRPK in human SKCO1 cells at 1 uM after 4 hrs using biotin labeled FLSGLELVKQGAEAR probe by mass-spectrometric analysis relative to control. The experiment is classed as cell-based. The method, boiled down: (§1)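 Live SK-CO-1 cells exposed to compound at 1 μM or DMSO for 4 h (KiNativ). Lysates then labeled with lysine-reactive ATP/ADP-biotin probe, and probe-labeled kinase peptides quantified by mass spectrometry. Percent inhibition of probe-dependent recovery calculated relative to DMSO-treated cells.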

The target of experiment [2] is MAP/microtubule affinity-regulating kinase 3 (Homo sapiens) (UniProt P27448). In words: Inhibition of MARK3 in human SKCO1 cells at 1 uM after 4 hrs using biotin labeled DLKAENLLLDADMNIK probe by mass-spectrometric analysis relative to control. The class given is cell-based.
MAP/microtubule affinity-regulating kinase 3 (Homo sapiens), sequence (P27448 whole entry, looked up): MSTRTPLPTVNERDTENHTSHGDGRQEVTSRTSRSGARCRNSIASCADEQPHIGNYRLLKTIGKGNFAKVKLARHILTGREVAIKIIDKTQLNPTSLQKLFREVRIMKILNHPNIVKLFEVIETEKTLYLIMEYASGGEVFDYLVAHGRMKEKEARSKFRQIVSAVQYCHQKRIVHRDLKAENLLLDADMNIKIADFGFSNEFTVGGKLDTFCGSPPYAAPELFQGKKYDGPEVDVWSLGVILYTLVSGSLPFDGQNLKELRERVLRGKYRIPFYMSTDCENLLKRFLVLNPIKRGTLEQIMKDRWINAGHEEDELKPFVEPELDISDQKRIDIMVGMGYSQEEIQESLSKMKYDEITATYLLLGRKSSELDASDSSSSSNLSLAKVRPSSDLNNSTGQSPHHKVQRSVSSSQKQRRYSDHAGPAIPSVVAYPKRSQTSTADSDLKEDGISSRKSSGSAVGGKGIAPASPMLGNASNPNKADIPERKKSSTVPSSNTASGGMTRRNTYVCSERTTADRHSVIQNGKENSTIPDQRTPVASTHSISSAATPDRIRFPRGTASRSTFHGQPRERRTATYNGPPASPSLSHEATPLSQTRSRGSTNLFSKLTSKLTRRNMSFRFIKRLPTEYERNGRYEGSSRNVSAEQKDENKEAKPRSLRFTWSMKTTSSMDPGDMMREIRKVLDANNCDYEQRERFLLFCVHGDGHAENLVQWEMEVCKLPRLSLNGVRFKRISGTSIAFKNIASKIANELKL
The target in experiment [3] is T2, Mitogen-activated protein kinase kinase kinase kinase 3 (Homo sapiens) (UniProt Q8IVH8).
T2 sequence (whole entry): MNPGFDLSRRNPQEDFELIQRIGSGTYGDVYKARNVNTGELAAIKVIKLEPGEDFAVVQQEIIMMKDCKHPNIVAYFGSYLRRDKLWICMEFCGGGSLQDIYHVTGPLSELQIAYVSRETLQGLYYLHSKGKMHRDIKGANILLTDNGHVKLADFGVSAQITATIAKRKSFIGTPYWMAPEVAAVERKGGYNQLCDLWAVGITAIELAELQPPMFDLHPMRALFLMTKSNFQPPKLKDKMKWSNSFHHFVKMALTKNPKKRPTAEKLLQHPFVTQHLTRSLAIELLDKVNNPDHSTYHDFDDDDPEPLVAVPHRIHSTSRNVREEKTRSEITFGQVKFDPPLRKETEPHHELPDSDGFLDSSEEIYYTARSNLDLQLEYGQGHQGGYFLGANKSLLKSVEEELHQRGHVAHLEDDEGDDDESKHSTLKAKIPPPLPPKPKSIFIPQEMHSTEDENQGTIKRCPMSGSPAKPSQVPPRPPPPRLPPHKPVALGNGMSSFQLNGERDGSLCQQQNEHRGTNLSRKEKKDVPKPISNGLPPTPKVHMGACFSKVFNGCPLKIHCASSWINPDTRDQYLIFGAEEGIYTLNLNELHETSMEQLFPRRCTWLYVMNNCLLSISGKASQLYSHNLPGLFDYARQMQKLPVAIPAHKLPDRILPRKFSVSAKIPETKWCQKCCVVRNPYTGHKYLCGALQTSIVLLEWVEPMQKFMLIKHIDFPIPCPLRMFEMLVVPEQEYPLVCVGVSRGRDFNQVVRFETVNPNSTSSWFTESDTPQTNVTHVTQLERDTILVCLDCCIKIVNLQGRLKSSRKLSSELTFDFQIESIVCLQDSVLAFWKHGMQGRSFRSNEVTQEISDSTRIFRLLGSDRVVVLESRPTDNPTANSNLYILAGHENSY
Description: Inhibition of KHS2 in human SKCO1 cells at 1 uM after 4 hrs using biotin labeled NVNTGELAAIKVIK probe by mass-spectrometric analysis relative to control. The experiment is classed as cell-based.

The target in experiment [4] is T3, Dual specificity mitogen-activated protein kinase kinase 7 (Homo sapiens) (UniProt O14733).
T3 sequence (whole entry): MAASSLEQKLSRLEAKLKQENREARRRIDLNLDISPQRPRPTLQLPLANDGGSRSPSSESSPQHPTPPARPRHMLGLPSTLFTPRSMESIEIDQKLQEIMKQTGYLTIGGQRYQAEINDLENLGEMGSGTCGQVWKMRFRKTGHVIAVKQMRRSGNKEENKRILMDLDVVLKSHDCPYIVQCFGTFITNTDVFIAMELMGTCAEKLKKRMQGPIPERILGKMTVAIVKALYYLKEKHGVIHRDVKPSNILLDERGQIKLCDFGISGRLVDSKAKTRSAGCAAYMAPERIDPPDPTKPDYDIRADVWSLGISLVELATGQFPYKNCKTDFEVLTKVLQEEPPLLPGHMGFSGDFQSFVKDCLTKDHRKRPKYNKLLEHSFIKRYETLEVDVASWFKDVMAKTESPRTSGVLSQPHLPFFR
In words: Inhibition of MAP2K7 in human SKCO1 cells at 1 uM after 4 hrs using biotin labeled DVKPSNILLDER probe by mass-spectrometric analysis relative to control. The class given is cell-based.

For experiment [5], the target named is Ribosomal protein S6 kinase alpha-4 (Homo sapiens) (UniProt O75676). Description: Inhibition of MSK2 domain1 in human SKCO1 cells at 1 uM after 4 hrs using biotin labeled DLKLENVLLDSEGHIVLTDFGLSK probe by mass-spectrometric analysis relative to control. The class given is cell-based.
Ribosomal protein S6 kinase alpha-4 (Homo sapiens), sequence (O75676 whole entry, looked up, the tested form may be a part): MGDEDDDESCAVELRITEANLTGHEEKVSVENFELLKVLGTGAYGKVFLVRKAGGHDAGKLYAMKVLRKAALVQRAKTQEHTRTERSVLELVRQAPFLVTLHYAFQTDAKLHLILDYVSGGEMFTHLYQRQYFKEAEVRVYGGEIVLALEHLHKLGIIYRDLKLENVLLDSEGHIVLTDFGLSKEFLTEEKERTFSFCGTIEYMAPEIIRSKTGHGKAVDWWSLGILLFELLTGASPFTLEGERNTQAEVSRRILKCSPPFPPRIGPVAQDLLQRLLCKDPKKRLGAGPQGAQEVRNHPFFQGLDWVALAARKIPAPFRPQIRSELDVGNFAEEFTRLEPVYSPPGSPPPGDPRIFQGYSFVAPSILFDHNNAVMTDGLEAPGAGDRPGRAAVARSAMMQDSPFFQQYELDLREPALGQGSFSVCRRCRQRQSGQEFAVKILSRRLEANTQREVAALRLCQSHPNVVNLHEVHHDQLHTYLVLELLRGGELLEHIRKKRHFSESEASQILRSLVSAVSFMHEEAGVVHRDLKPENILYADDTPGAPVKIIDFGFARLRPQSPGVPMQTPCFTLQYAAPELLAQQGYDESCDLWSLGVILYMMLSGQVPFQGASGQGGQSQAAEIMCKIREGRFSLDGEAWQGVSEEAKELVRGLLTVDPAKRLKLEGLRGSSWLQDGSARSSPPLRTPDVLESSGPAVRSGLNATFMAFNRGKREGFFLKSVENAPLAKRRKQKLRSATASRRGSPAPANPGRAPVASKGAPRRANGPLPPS
For experiment [6], the target named is Microtubule-associated serine/threonine-protein kinase 3 (Homo sapiens) (UniProt O60307). Description: Inhibition of MAST3 in human SKCO1 cells at 1 uM after 4 hrs using biotin labeled DLKPDNLLITSLGHIK probe by mass-spectrometric analysis relative to control. The experiment is classed as cell-based.
Microtubule-associated serine/threonine-protein kinase 3 (Homo sapiens), sequence (O60307 whole entry): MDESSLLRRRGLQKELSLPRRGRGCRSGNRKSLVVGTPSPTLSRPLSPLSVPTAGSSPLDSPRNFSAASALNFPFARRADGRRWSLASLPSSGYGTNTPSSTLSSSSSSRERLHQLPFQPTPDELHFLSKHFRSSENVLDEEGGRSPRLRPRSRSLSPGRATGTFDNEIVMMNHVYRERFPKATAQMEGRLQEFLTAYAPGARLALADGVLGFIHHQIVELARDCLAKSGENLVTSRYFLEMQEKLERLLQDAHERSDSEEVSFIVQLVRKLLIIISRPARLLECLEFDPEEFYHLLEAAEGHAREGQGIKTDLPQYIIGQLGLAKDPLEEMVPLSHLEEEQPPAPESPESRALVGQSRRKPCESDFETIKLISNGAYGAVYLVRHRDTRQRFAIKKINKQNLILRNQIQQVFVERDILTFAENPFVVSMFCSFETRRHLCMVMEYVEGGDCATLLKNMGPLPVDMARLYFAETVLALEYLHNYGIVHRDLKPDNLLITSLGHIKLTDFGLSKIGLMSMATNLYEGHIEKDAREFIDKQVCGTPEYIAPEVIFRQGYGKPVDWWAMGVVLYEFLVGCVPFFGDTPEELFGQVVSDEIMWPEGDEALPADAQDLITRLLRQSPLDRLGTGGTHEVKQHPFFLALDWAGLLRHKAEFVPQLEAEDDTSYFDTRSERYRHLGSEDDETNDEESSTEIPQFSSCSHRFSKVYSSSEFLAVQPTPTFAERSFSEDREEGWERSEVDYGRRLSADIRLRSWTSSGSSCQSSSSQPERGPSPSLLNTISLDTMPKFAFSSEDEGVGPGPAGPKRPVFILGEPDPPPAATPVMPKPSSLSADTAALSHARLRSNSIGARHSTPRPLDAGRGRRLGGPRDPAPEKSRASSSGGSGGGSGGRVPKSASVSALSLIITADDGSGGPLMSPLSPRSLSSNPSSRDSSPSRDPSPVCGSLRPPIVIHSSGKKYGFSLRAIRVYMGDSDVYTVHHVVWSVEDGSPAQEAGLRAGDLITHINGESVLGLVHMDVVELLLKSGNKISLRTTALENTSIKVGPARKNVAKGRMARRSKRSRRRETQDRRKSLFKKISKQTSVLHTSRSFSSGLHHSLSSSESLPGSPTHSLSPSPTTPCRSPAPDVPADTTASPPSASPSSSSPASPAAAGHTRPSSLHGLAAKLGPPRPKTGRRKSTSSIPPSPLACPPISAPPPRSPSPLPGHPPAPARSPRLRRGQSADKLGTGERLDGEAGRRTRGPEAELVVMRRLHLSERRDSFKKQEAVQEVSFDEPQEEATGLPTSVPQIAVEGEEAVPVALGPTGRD
For experiment [7], the target named is T4, Protein kinase C zeta type (Homo sapiens) (UniProt Q05513).
T4 sequence (whole entry): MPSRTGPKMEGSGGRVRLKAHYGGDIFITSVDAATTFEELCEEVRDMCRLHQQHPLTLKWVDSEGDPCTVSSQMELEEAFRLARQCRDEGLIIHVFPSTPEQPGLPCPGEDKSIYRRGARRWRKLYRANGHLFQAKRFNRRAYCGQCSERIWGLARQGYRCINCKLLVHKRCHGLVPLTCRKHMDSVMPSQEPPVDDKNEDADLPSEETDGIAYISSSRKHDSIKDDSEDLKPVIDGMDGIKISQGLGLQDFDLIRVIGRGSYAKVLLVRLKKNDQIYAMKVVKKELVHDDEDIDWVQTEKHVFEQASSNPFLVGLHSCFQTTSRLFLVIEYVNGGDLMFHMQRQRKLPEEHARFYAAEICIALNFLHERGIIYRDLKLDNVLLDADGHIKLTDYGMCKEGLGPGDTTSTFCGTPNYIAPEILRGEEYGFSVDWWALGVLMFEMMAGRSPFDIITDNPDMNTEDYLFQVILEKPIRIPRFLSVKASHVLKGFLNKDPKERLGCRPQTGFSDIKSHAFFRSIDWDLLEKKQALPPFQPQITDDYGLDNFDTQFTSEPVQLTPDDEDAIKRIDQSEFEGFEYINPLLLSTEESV
In words: Inhibition of PKCz in human SKCO1 cells at 1 uM after 4 hrs using biotin labeled DLKLDNVLLDADGHIK probe by mass-spectrometric analysis relative to control. The class given is cell-based. The method in brief: as §1

The target of experiment [8] is Aurora kinase A (Homo sapiens) (UniProt O14965). Description: Inhibition of AurA in human SKCO1 cells at 1 uM after 4 hrs using biotin labeled DIKPENLLLGSAGELK probe by mass-spectrometric analysis relative to control.
Aurora kinase A (Homo sapiens), sequence (O14965 whole entry, looked up): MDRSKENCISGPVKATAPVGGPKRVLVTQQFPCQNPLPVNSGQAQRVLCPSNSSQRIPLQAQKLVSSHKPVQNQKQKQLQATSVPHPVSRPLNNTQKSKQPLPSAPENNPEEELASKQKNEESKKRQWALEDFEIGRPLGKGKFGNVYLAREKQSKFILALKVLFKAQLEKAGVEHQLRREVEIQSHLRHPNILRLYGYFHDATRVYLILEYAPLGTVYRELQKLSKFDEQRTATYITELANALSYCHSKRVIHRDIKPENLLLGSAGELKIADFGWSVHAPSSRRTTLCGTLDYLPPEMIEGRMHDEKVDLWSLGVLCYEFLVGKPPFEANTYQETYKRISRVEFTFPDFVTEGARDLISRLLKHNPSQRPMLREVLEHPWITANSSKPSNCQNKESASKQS

Broadly, the inhibition is the relative decrease from the control value, in per cent. With `C=CC(=O)Nc1ccccc1Oc1nc(Nc2cnn(CCOC)c2)ncc1Cl`, the inhibition is 46.6% in experiment [1]; -8.4% in experiment [2]; -7.5% in experiment [3]; 12.3% in experiment [4]; 10.4% in experiment [5]; 30.6% in experiment [6]. For the same compound, the inhibition in experiment [7] came to 30%; in experiment [8], 48.4%.

Regarding `COc1cc(O)c2c(c1)/C=C/C[C@H](O)[C@H](O)C(=O)/C=C\C[C@H](C)OC2=O`, the inhibition came out at 46.7% in experiment [1]; 3.6% in experiment [2]; 3.1% in experiment [3]; 18.6% in experiment [4]; 39.8% in experiment [5]; 39.2% in experiment [6]. The inhibition in experiment [7] is 42.1%; in experiment [8], 56.3%.

With `C=CC(=O)Nc1ccccc1Nc1nc(Nc2ccc(N3CCN(C)CC3)cc2)ncc1Cl`, the inhibition in experiment [1] was 42.1%; in experiment [2], -7.2%; in experiment [3] it was 42.4%; in experiment [4] it was 13.7%; in experiment [5], 24.5%; in experiment [6] it was 13.2%. Moreover, the results for the inhibition in experiment [7] and in experiment [8] were 14.5% and 89.1%, respectively.
